The entries come from a sample that favours hits as a whole.
T cruzi HTS: inhibitors of intracellular Trypanosoma cruzi, primary screen, cell-based, plate reader, single point, set 2; intracellular Trypanosoma cruzi in host cells; activity score (inhibition), % at 5.01 µM; actives 4.9% (n = 22,000); AID 651903, 2012; in the data active means activity score above about 55%;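 further: parasites and compound incubated about four days before reading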
A1 apoptosis 2: A1 inhibitors via caspase activation, primary screen, cell-based, luminescence, HTS, two replicates; caspase activation, % (test concentration not listed); 24,000 tested, under 10 active; MEF A1-2A-BIM cells, caspase-Glo luminescence, 3 h; percent of clofoctol response, DMSO zero; in the data active means caspase activation above about 5.9%
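Test system – A1-2A-BIM-expressing MEF cells · Input – 2500 cells/well · Medium – RPMI-1640 growth medium with 10% FBS · Compound dosing – 50 nL pinned compound · Timing – 3 h compound exposure at 37 °C · Technique – Caspase-Glo luminescence (DEVD substrate) · Evaluation – Caspase-3/7 activity from luminescence increase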
INS-1E rescue: protection of INS-1E cells from cytokine death, primary screen, ATP luminescence, single point | INS-1E cytokine-induced death, 48 h; normalised: neutral wells 0, positive control 100 | protection from cytokine-induced ATP loss, % at 10 µM | actives 0.1% (n = 20,000);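 active means mean replicate protection from cytokine-induced ATP loss at least 50% and at least 75% of replicates each reaching 50%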
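Assay system – rat INS-1E insulinoma cell line · Quantity – 8000 cells per well · Buffer or medium – RPMI without phenol red, 5% FBS · Schedule – 48 h co-treatment, 10 min post-lysis read · Technique – luminescent ATP assay (CellTiter-Glo)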
Large screens that a line does not name were inactive.

COc1ccc(S(=O)(=O)Nc2ccc3c(c2)CC(=O)N([C@H](C)CO)C[C@@H](C)[C@@H](CN(C)S(=O)(=O)c2ccc(Cl)cc2)O3)cc1	T cruzi HTS 60
COc1ccc(S(=O)(=O)N(C)C[C@@H]2Oc3c(NC(=O)c4cc(C)nn4C)cccc3C(=O)N([C@@H](C)CO)C[C@H]2C)cc1	none
COc1ccc(S(=O)(=O)Nc2ccc3c(c2)CC(=O)N([C@@H](C)CO)C[C@@H](C)[C@@H](CN(C)S(=O)(=O)c2ccc(Cl)cc2)O3)cc1	T cruzi HTS 60 (no result: A1 apoptosis 2)
C[C@@H]1CCCCO[C@@H](CN(C)Cc2ccc(C(=O)Nc3ccccc3N)cc2)[C@@H](C)CN([C@H](C)CO)C(=O)c2cc(NS(=O)(=O)c3ccccc3)ccc2O1	none
C[C@@H]1CN([C@@H](C)CO)C(=O)Cc2cc(NC(=O)Cc3cn(C)c4ccccc34)ccc2O[C@@H]1CN(C)Cc1ccc(C(F)(F)F)cc1	T cruzi HTS 63
CCOC(=O)/C=C/c1ccccc1OC	none (no result: T cruzi HTS, INS-1E rescue)
C[C@@H]1CN([C@H](C)CO)C(=O)c2cc(NS(=O)(=O)c3ccc(Cl)cc3)ccc2O[C@@H]1CN(C)C	none (no result: A1 apoptosis 2)
Cc1ccccc1/C=N/NC(=O)CCCCC(=O)NO	INS-1E rescue 67 (no result: A1 apoptosis 2)
O=C(N/N=C/C1CCCCC1)c1ccccc1O	none (no result: A1 apoptosis 2)
Cc1ccc(S(=O)(=O)Nc2ccc3c(c2)CC(=O)N([C@@H](C)CO)C[C@H](C)[C@H](CN(C)Cc2ccc(-c4ccccc4)cc2)O3)cc1	none
O=C(CCCCCCC(=O)Nc1ccccc1O)N/N=C/C=C/c1ccccc1	none
C=C(C)[C@@H]1CC=C(/C=N/NC(=O)CCCCCC(=O)O)CC1	none
C[C@H](CO)N1C[C@H](C)[C@@H](CN(C)Cc2ccc(-c3ccccc3)cc2)Oc2ccc(NC(=O)Nc3ccc(C(F)(F)F)cc3)cc2C1=O	none (no result: A1 apoptosis 2)
C[C@@H]1CN([C@H](C)CO)C(=O)Cc2cc(NC(=O)Nc3cccc4ccccc34)ccc2O[C@@H]1CN(C)Cc1ccc(-c2ccccc2)cc1	T cruzi HTS inconclusive
C[C@@H]1CN([C@H](C)CO)C(=O)Cc2cc(NC(=O)C3CCCCC3)ccc2O[C@H]1CN(C)Cc1ccc(Oc2ccccc2)cc1	T cruzi HTS 76 (no result: A1 apoptosis 2)
C[C@H](O)[C@H](O)[C@@H](O)[C@@H](O)/C=N/NC(=O)c1ccccn1	none
C[C@@H]1CN([C@@H](C)CO)C(=O)Cc2cc(NC(=O)Cc3cn(C)c4ccccc34)ccc2O[C@@H]1CN(C)Cc1ccccc1	none
Cc1ccc(S(=O)(=O)N(C)C[C@@H]2Oc3ncc(C#CCN(C)C)cc3C(=O)N([C@H](C)CO)C[C@@H]2C)cc1	none (no result: A1 apoptosis 2, INS-1E rescue)
COc1ccc(NC(=O)Nc2cccc3c2O[C@H](CN(C)S(=O)(=O)c2ccc(OC)cc2)[C@@H](C)CN([C@H](C)CO)C3=O)cc1	none
C[C@@H]1CN([C@H](C)CO)C(=O)Cc2cc(NS(=O)(=O)c3ccc(F)cc3)ccc2O[C@@H]1CN(C)Cc1ccc(Cl)c(Cl)c1	T cruzi HTS 63.1 (no result: A1 apoptosis 2)
C[C@@H]1CN([C@@H](C)CO)C(=O)c2cccc(NC(=O)NC3CCCCC3)c2O[C@@H]1CN(C)Cc1ccccc1	none
COc1ccc(NC(=O)Nc2ccc3c(c2)CC(=O)N([C@H](C)CO)C[C@@H](C)[C@@H](CN(C)Cc2ccc(-c4ccccc4)cc2)O3)cc1	T cruzi HTS 72.3 (no result: A1 apoptosis 2)
C[C@@H]1CCCCO[C@H](CN(C)S(=O)(=O)c2ccccc2)[C@@H](C)CN([C@H](C)CO)C(=O)c2cc(NS(=O)(=O)c3ccccc3)ccc2O1	none (no result: A1 apoptosis 2)
Cc1noc(C)c1NC(=O)N(C)C[C@@H]1OCCCC[C@@H](C)Oc2ccc(NC(=O)Cc3ccccc3)cc2C(=O)N([C@@H](C)CO)C[C@@H]1C	none (no result: T cruzi HTS, INS-1E rescue)
O=C(CCCCCCC(=O)N/N=C/C1=CCCCC1)NO	none (no result: T cruzi HTS, INS-1E rescue)
C[C@@H]1CN([C@@H](C)CO)C(=O)c2cccc(NC(=O)c3ccncc3)c2O[C@H]1CN(C)Cc1ccncc1	none
C[C@@H]1CN([C@H](C)CO)C(=O)Cc2cc(NS(=O)(=O)c3ccc(Cl)cc3)ccc2O[C@@H]1CN(C)Cc1ccc(Cl)c(Cl)c1	T cruzi HTS 67.5 (no result: A1 apoptosis 2)
C[C@H](CO)N1C[C@H](C)[C@@H](CN(C)Cc2ccccc2)Oc2ccc(NS(=O)(=O)c3ccc(F)cc3)cc2CC1=O	none (no result: T cruzi HTS, INS-1E rescue)
C[C@H]1CN([C@@H](C)CO)C(=O)c2cc(NC(=O)Nc3ccc(C(F)(F)F)cc3)ccc2O[C@@H]1CN(C)S(=O)(=O)c1cccs1	none (no result: A1 apoptosis 2)
O=C(O)c1cccc(/C=N/NC(=O)c2ccccn2)c1	none
C[C@H](CO)N1C[C@H](C)[C@H](CN(C)Cc2ccc(Oc3ccccc3)cc2)Oc2ccc(NC(=O)Nc3ccc(F)cc3)cc2CC1=O	T cruzi HTS 61.8 (no result: A1 apoptosis 2)
C[C@H](CO)N1C[C@H](C)[C@H](CN(C)Cc2ccc(-c3ccccc3)cc2)Oc2ccc(NC(=O)CCCCCC(=O)Nc3ccccc3N)cc2CC1=O	T cruzi HTS 73 (no result: A1 apoptosis 2)
C[C@@H]1CN([C@@H](C)CO)C(=O)c2cc(NC(=O)Nc3ccccc3)ccc2O[C@@H](C)CCCCO[C@H]1CN(C)Cc1ccc(Cl)c(Cl)c1	none (no result: T cruzi HTS, INS-1E rescue)
COc1ccc(CN(C)C[C@H]2Oc3ccc(NC(=O)Cc4cn(C)c5ccccc45)cc3CC(=O)N([C@@H](C)CO)C[C@H]2C)cc1	none
CC(C)(C)OC(=O)N1CCC[C@H]1/C=N/NC(=O)c1ccc(C(=O)NO)cc1	none
O=C(O)CCCCCC(=O)N/N=C/c1ccc(N(c2ccccc2)c2ccccc2)cc1	none (no result: T cruzi HTS, INS-1E rescue)
C[C@H](CO)N1C[C@H](C)[C@@H](CN(C)Cc2ccc(Oc3ccccc3)cc2)Oc2c(NC(=O)NC3CCCCC3)cccc2C1=O	T cruzi HTS 70 (no result: A1 apoptosis 2)
Cc1nc(S(=O)(=O)N[C@@H]2CCCN(Cc3ccc(OCCO)cc3)C2)cn1C	none (no result: T cruzi HTS, INS-1E rescue)
COc1ccc(/C=N/NC(=O)CCCCCCC(=O)Nc2ccccc2O)cc1OC	none
C[C@@H]1CN([C@H](C)CO)C(=O)Cc2cc(NS(=O)(=O)c3ccccc3)ccc2O[C@@H]1CN(C)Cc1ccc(C(=O)Nc2ccccc2N)cc1	T cruzi HTS 58
C[C@@H]1CN([C@H](C)CO)C(=O)c2cc(NC(=O)C3CCCCC3)ccc2O[C@@H](C)CCCCO[C@H]1CN(C)Cc1ccc(Cl)c(Cl)c1	none (no result: T cruzi HTS, INS-1E rescue)
C[C@H](CO)N1C[C@H](C)[C@H](CN(C)S(=O)(=O)c2cccs2)Oc2ncc(C#Cc3ccc(F)cc3)cc2C1=O	T cruzi HTS 65.1 (no result: A1 apoptosis 2, INS-1E rescue)
COc1ccc(S(=O)(=O)N(C)C[C@@H]2Oc3c(NC(=O)Nc4ccc(C(F)(F)F)cc4)cccc3C(=O)N([C@H](C)CO)C[C@@H]2C)cc1	T cruzi HTS 74 (no result: A1 apoptosis 2)
C[C@@H]1CN([C@H](C)CO)C(=O)c2cccc(NC(=O)c3nc4ccccc4s3)c2O[C@@H]1CN(C)Cc1ccc(C(=O)Nc2ccccc2N)cc1	none (no result: T cruzi HTS, INS-1E rescue)
